The values that follow come from PMC10945512 (RSC Advances, 2024).

Data set [1] concerns MT-4 cells. Kind of data set: Cytotoxicity assay. In kind it is cell-based, human. The settings on record: read-out: CC50, concentration that inhibits the proliferation of MT-4 cells by 50%, MTT, five days, average of at least three independent experiments. Summed up:
(§1)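 MT-4 cells grown in RPMI-1640 with 10% FBS, 100 units per mL penicillin and streptomycin, at 37 °C in humidified 5% CO2. Cells seeded at 50 000 per well and exposed to test compound (2.5, 5, 10, 20, 40, 80 μM) for five days at 37 °C. MTT (final 0.5 mg mL−1) added for 2 h, then DMSO. A570 read; measured three times; CC50 calculated.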

Data set [2] addresses HIV-1 integrase (Human immunodeficiency virus type 1 group M subtype B, UniProt P04585). Put plainly: Strand transfer inhibition assay. In kind it is biochemical.
Data set [3] can be described thus: Cytotoxicity assay. In kind it is cell-based, human. Conditions: human, MT-4 cells. Summed up:
as §1

For the molecule “5-nitro-3-(((4-(trifluoromethyl)benzyl)oxy)methyl)-1H-indole-2-carboxylic acid [Compound 10a]”, the CC50 in data set [1] came out at 65.2 ± 5.22 µM.
As to `O=C(O)c1cc2ccccc2[nH]1` [Compound 1, indole-2-carboxylic acid], the IC50 in data set [2] worked out at 32.4 ± 4.51 µM. For the same molecule, the CC50 at 5 days in data set [3] was over 80 µM.
`CCOC(=O)c1[nH]c2ccccc2c1Nc1ccccc1OC` [Compound 4a, ethyl 3-((2-methoxyphenyl)amino)-1H-indole-2-carboxylate]: the IC50 in data set [2] was determined as 10.1 ± 0.56 µM. The molecule further yielded a CC50 at 5 days in data set [3] of over 80 µM.
For `CCOC(=O)c1[nH]c2ccccc2c1Nc1cccc(OC)c1` [Compound 4b, Ethyl 3-((3-methoxyphenyl)amino)-1H-indole-2-carboxylate], in data set [2], the IC50 was 10.2 ± 0.67 µM. In addition, in data set [3], the CC50 at 5 days was over 80 µM.
The molecule `CCOC(=O)c1[nH]c2ccccc2c1Nc1ccc(OC)cc1` [Compound 4c, Ethyl 3-((4-methoxyphenyl)amino)-1H-indole-2-carboxylate] registered an IC50 in data set [2] of over 40 µM. Besides, in data set [3], the CC50 at 5 days was over 80 µM.
For `CCOC(=O)c1[nH]c2ccccc2c1Nc1ccc(OC)c(F)c1` [Compound 4d, Ethyl 3-((3-fluoro-4-methoxyphenyl)amino)-1H-indole-2-carboxylate], in that order: 15.6 ± 1.03 µM and over 80 µM.
In data set [2], `CCOC(=O)c1[nH]c2ccccc2c1Nc1ccc(F)cc1` [Compound 4e, Ethyl 3-((4-fluorophenyl)amino)-1H-indole-2-carboxylate] returned an IC50 of 15.7 ± 1.06 µM. In data set [3], this molecule displayed a CC50 at 5 days of over 80 µM.
For `CCOC(=O)c1[nH]c2ccccc2c1Nc1ccccc1Cl` [Compound 4f, Ethyl 3-((2-chlorophenyl)amino)-1H-indole-2-carboxylate], in that order: over 40 µM and over 80 µM.
In the case of `CCOC(=O)c1[nH]c2ccc(NC(=O)c3ccc(F)cc3)cc2c1Br` [Compound 13a, ethyl 3-bromo-5-(4-fluorobenzamido)-1H-indole-2-carboxylate], in data set [2], the IC50 was determined as 26 ± 1.27 µM. In data set [3], this molecule showed a CC50 at 5 days of over 80 µM.
In data set [2], `CCOC(=O)c1[nH]c2ccc(NC(=O)c3cnccn3)cc2c1Br` [Compound 13b, Ethyl 3-bromo-5-(pyrazine-2-carboxamido)-1H-indole-2-carboxylat] displayed an IC50 of 11.7 ± 1.08 µM. In addition, the CC50 at 5 days in data set [3] is over 80 µM.
For `CCOC(=O)c1cc2ccc(Nc3ccc(F)cc3)cc2[nH]1` [Compound 16a, Ethyl 6-((4-fluorophenyl)amino)-1H-indole-2-carboxylate], in that order: over 40 µM and over 80 µM.
With `CCOC(=O)c1cc2ccc(Nc3ccc(Br)cc3)cc2[nH]1` [Compound 16b, Ethyl 6-((4-bromophenyl)amino)-1H-indole-2-carboxylate], in data set [2], the IC50 is over 40 µM. In data set [3], this molecule displayed a CC50 at 5 days of over 80 µM.
For `CCOC(=O)c1cc2ccc(Nc3ccc(OC)cc3)cc2[nH]1` [Compound 16c, Ethyl 6-((4-methoxyphenyl)amino)-1H-indole-2-carboxylate], in that order: over 40 µM and over 80 µM.
In the case of `CCOC(=O)c1cc2ccc(Nc3cccc(OC)c3)cc2[nH]1` [Compound 16d, Ethyl 6-((3-methoxyphenyl)amino)-1H-indole-2-carboxylate], the IC50 in data set [2] is over 40 µM. For the same molecule, the CC50 at 5 days in data set [3] is over 80 µM.
In turn, `CCOC(=O)c1cc2ccc(Nc3ccccc3OC)cc2[nH]1` [Compound 16e, Ethyl 6-((2-methoxyphenyl)amino)-1H-indole-2-carboxylate] came in with an IC50 in data set [2] of over 40 µM. The same molecule displayed a CC50 at 5 days in data set [3] of over 80 µM.
`CCOC(=O)c1cc2ccc(Nc3ccc(OC)c(F)c3)cc2[nH]1` [Compound 16f, Ethyl 6-((3-fluoro-4-methoxyphenyl)amino)-1H-indole-2-carboxylate]: the IC50 in data set [2] is over 40 µM. The same molecule yielded a CC50 at 5 days in data set [3] of over 80 µM.
The molecule `CCOC(=O)c1cc2ccc(NCc3cccc(F)c3)cc2[nH]1` [Compound 16g, Ethyl 6-((3-fluorobenzyl)amino)-1H-indole-2-carboxylate] had an IC50 in data set [2] of over 40 µM. Moreover, the CC50 at 5 days in data set [3] was over 80 µM.
`CCOC(=O)c1cc2ccc(NCc3ccccc3F)cc2[nH]1` [Compound 16h, Ethyl 6-((2-fluorobenzyl)amino)-1H-indole-2-carboxylate]: the IC50 in data set [2] is 8.68 ± 0.77 µM. Further, the CC50 at 5 days in data set [3] is over 80 µM.
Take `CCOC(=O)c1cc2ccc(NCc3ccccc3Cl)cc2[nH]1` [Compound 16i, Ethyl 6-((2-chlorobenzyl)amino)-1H-indole-2-carboxylate]: in data set [2], inhibition was half-maximal at 14.6 ± 1.12 µM (IC50). The molecule further had a CC50 at 5 days in data set [3] of over 80 µM.
Take `CCOC(=O)c1cc2ccc(NCc3ccc(OC)cc3)cc2[nH]1` [Compound 16j, Ethyl 6-((4-methoxybenzyl)amino)-1H-indole-2-carboxylate]: the IC50 in data set [2] came to 9.67 ± 0.89 µM. This molecule displayed a CC50 at 5 days in data set [3] of over 80 µM.
For `CCOC(=O)c1cc2ccc(NCCc3ccc(F)cc3)cc2[nH]1` [Compound 16k, Ethyl 6-((4-fluorophenethyl)amino)-1H-indole-2-carboxylate], in that order: over 40 µM and over 80 µM.
In data set [2], `O=C(O)c1cc2ccc(Nc3ccc(F)cc3)cc2[nH]1` [Compound 17a, 6-((4-Fluorophenyl)amino)-1H-indole-2-carboxylic acid] had an IC50 of 3.11 ± 0.18 µM. Also, the CC50 at 5 days in data set [3] is over 80 µM.
Take `O=C(O)c1cc2ccc(Nc3ccc(Br)cc3)cc2[nH]1` [Compound 17b, 6-((4-Bromophenyl)amino)-1H-indole-2-carboxylic acid]: the IC50 in data set [2] stood at 6.67 ± 0.51 µM. In data set [3], this molecule yielded a CC50 at 5 days of over 80 µM.
The molecule `COc1ccc(Nc2ccc3cc(C(=O)O)[nH]c3c2)cc1` [Compound 17c, 6-((4-Methoxyphenyl)amino)-1H-indole-2-carboxylic acid] had an IC50 in data set [2] of 12.3 ± 1.06 µM. Moreover, the CC50 at 5 days in data set [3] was over 80 µM.
Regarding `COc1ccccc1Nc1ccc2cc(C(=O)O)[nH]c2c1` [Compound 17e, 6-((2-Methoxyphenyl)amino)-1H-indole-2-carboxylic acid], the 50% inhibitory concentration (IC50) in data set [2] is 7.08 ± 0.63 µM. In data set [3], this molecule yielded a CC50 at 5 days of over 80 µM.
For `COc1ccc(Nc2ccc3cc(C(=O)O)[nH]c3c2)cc1F` [Compound 17f, 6-((3-Fluoro-4-methoxyphenyl)amino)-1H-indole-2-carboxylic acid], in that order: 14.1 ± 0.78 µM and over 80 µM.
Take `O=C(O)c1cc2ccc(NCc3cccc(F)c3)cc2[nH]1` [Compound 17g, 6-((3-Fluorobenzyl)amino)-1H-indole-2-carboxylic acid]: inhibition in data set [2] was half-maximal at 15.6 ± 1.09 µM (IC50). The CC50 at 5 days in data set [3] was over 80 µM.
In data set [3], `Cc1nnc(C(=O)NC(C)(C)c2nc(C(=O)NCc3ccc(F)cc3)c(O)c(=O)n2C)o1` [RAL, Raltegravir, reference compound] displayed a CC50 at 5 days of over 80 µM.
Take “Isopropyl 3-((4-chlorophenethoxy)methyl)-5-nitro-1H-indole-2-carboxylate [Compound 9b]”: the CC50 in data set [1] is over 80 µM.
For the molecule “isopropyl 5-nitro-3-((4-(trifluoromethyl)phenethoxy) methyl)-1H-indole-2-carboxylate [Compound 9a]”, the CC50 in data set [1] is 54.3 ± 4.79 µM.

One may read the IC50 as the midpoint of a concentration-inhibition curve. A low value points to greater potency.
